The text below walks through data of PMC4448975 (Pharmacology Research & Perspectives, 2015).

In one series the target is T1, human ADA2 (Homo sapiens, UniProt Q9NZK5).
T1 sequence (Q9NZK5 30-511): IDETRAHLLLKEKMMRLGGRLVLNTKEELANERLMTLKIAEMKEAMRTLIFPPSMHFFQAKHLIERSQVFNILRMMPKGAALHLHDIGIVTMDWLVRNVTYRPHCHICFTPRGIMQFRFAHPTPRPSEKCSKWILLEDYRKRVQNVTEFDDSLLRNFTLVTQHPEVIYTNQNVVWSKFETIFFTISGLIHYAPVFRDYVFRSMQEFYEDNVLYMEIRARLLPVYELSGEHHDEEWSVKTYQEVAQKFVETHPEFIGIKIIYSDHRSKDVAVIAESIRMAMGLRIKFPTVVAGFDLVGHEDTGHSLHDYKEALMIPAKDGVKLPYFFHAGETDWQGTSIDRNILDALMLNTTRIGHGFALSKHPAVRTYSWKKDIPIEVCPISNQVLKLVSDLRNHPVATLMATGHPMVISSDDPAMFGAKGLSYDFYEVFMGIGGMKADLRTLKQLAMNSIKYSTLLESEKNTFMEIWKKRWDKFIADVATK
Put plainly: Deamination of substrates in ADA2-expressing HEK293 cells. Format: biochemical. The following applies: compared with Mock cells; substance = substrate.

The test system of the next series is Jurkat cells. Put plainly: Cell viability. Format: cell-based, human. The following applies: 24 h, MTT. The procedure, abridged: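 Jurkat cells kept in RPMI-1640 with 10% FBS, penicillin–streptomycin, NaHCO3 and glutamine at 37°C, 5% CO2. Cells were seeded at 1 × 10^4 per well. […] Viability was read by MTT kit. Mean ± SD of three independent determinations; ANOVA with Dunnett's test.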

The target in series [1] is T2, ADA in mouse erythrocytes (Mus musculus, UniProt P03958).
T2 sequence (P03958 1-352): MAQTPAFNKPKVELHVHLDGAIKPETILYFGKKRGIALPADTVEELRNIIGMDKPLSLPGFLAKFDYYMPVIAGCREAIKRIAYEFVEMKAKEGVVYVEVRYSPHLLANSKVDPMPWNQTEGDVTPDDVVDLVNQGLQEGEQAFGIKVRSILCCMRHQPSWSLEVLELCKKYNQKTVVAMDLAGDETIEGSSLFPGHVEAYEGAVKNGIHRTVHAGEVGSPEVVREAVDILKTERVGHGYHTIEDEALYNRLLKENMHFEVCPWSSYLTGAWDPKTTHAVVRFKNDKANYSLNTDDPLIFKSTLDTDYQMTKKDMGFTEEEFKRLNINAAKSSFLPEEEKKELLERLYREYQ
Description: Inhibition of ADA-catalyzed deamination in mouse erythrocytes. Type of series: biochemical. The following applies: for inhibition at 100 µM: read-out: inhibition of the enzyme activity (deamination of cordycepin).

Series [2] concerns the target T3, ADA in human erythrocytes (Homo sapiens, UniProt P00813).
T3 sequence (P00813 1-363): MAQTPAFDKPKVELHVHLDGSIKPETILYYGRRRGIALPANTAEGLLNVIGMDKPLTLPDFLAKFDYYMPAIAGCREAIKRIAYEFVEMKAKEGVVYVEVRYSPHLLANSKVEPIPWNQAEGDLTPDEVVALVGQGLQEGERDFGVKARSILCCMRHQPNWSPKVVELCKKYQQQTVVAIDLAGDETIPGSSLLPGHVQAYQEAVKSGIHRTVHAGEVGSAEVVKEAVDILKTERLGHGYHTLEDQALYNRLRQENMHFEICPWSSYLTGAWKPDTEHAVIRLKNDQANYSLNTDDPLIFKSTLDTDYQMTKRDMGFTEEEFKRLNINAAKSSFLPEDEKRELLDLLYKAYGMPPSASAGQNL
Put plainly: Inhibition of ADA-catalyzed deamination of cordycepin in human erythrocytes. Format: biochemical. The procedure, abridged:
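Human erythrocytes were incubated with cordycepin in 400 mmol/L sodium acetate buffer, pH 5.8, at 37°C after a 3 min preincubation. Inhibitors were present and cordycepin concentrations were varied. Reactions were stopped with acetonitrile and centrifuged. 3′-Deoxyinosine was quantified by reversed-phase HPLC (6% acetonitrile, 1.0 mL/min, 260 nm). Inhibition type and Ki were derived from Dixon plots.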

Series [3] concerns the target T4, ADA1 in Jurkat cell homogenates (Homo sapiens, UniProt P00813).
T4 sequence (P00813 1-363): T3 sequence (P00813 1-363)
Description: Inhibition of cordycepin deamination in Jurkat cell homogenates. The following applies: substrate 100 μmol/L, inhibitor 50 μmol/L. Type of series: biochemical.

With `Nc1ncnc2c1ncn2[C@H]1C[C@H](O)[C@@H](CO)O1` [2′-deoxyadenosine], the “deamination activity toward the substrate in ADA2-expressing HEK293 cells” value at human ADA2 is given as “comparable to those in Mock cells”. As for `Nc1ncnc2c1ncn2[C@@H]1O[C@H](CO)C[C@H]1O` [Cordycepin, 3′-deoxyadenosine], the “cell viability of the Jurkat cells” value with Jurkat cells (cordycepin alone) is listed as “concentration-dependently decreased the cell viability”. As usually defined, the Ki is the equilibrium dissociation constant of an inhibitor or competing ligand from its target. Read a low Ki as tighter binding. The inhibition is the relative decrease from the control value, in per cent. On to `C[C@@H]1O[C@@H](O[C@H]2[C@H](Oc3cc(O)c4c(c3)O[C@H](c3ccc(O)cc3)CC4=O)O[C@H](CO)[C@@H](O)[C@@H]2O)[C@H](O)[C@H](O)[C@H]1O` [Naringin, naringin], for which the inhibition constant Ki amounted to 197 µM in series [1] (mouse erythrocytes, substrate 2′-deoxyadenosine, Dixon plot); 371 ± 10.1 µM in series [1] (mouse erythrocytes, substrate adenosine, Dixon plot); 58.8 ± 0.7 µM in series [1] (mouse erythrocytes, substrate cordycepin, Dixon plot); 168 ± 22.4 µM in series [2]. In addition, the “inhibition of cordycepin deamination in the erythrocytes (in words)” value in series [1] (erythrocytes, 100 μmol/L cordycepin, 100 μmol/L inhibitor, 37°C (Fig.4)) is reported as “moderately inhibited”. The “inhibition pattern against the cordycepin deamination” value was “competitive” in series [1] (mouse erythrocytes, Dixon plot) and “competitively” in series [2] (human erythrocytes, Dixon plot). In addition, the inhibition at 100 µM in series [1] was determined as 20%. Also, the “inhibition of deamination of cordycepin in Jurkat cell homogenates” value in series [3] is listed as “moderately”. As to `OC[C@H]1O[C@@H](n2cnc3c2NC=NC[C@H]3O)C[C@@H]1O` [Pentostatin], the “effect on the cytotoxic effect of cordycepin” value in the series on Jurkat cells (Jurkat cells cotreated with cordycepin and 50 μmol/L inhibitor) is reported as “stronger cytotoxicity”. For `Nc1ncnc2c1ncn2[C@@H]1O[C@H](CO)[C@@H](O)[C@H]1O` [adenosine], at human ADA2, the “deamination activity toward the substrate in ADA2-expressing HEK293 cells” value is “comparable to those in Mock cells”. Take `O=c1c(O)c(-c2ccc(O)cc2)oc2cc(O)cc(O)c12` [kaempferol]: the inhibition at 100 µM in series [1] fell in the range of 0 to 10%. Same read-out and setting: under `O=c1c(O)c(-c2cc(O)c(O)c(O)c2)oc2cc(O)cc(O)c12` [myricetin] stands 0 to 10%.

With `O=C1C[C@@H](c2ccc(O)cc2)Oc2cc(O)cc(O)c21` [naringenin], in series [1], the inhibition at 100 µM fell in the range of 0 to 10%.

Turning to `O=c1c(O)c(-c2ccc(O)c(O)c2)oc2cc(O)cc(O)c12` [quercetin], in series [1], the inhibition at 100 µM lay in the range of 0 to 10%.
